Bioassay records (PubChem BioAssay)
A selection: hits, their analogues and other compounds. The true share with any hit is near 0.72%.
Redox H2O2 prof: compounds producing H2O2 with reducing agent – biochemical, NIH compound library profiling, artefact control for MLSCN library redox annotation, primary screen; AID 878; DTT-dependent redox cycling H2O2, phenol red/HRP absorbance; 100% = 100 µM peroxide control, 0% = buffer; activation, % at 10 µM; hit rate 0.03% among 200,000;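 active means activation of at least 50% relative to the plate's high and low controls in the primary single-dose screen; inactive means activation below 50%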;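 further: compound incubated with DTT at 0.8 mM final as the reducing agent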
Avidin fluor: compound fluoresces at 488/530 nm on avidin beads | AID 1775 | compound fluorescence 488/530 nm, flow cytometry; active compounds read high | hit rate 0.38% among 220,000 | fluorescence (KMESF) at 10 µM; in the data active means fluorescence above about 47
GSH fluor: compound fluoresces at 488/530 nm on GSH beads; GSH beads flow cytometry, compound fluorescence 488/530 nm; active compounds read high; fluorescence (KMESF) at 10 µM; hit rate 0.25% among 190,000; in the data active means fluorescence above about 89;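 further: glutathione beads carrying GST-tagged Bcl family fusion proteins plus one bare bead set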
ABCG2 inh: human ABCG2 inhibition, ABCB1 as counter-screen. Q9UNQ0. IgMXP3 cells, JC-1 efflux, flow cytometry. inhibition, % at 6.6 µM. hit rate 0.1% among 190,000;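 active means inhibition above 80%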
Target sequence (Q9UNQ0 whole entry, looked up): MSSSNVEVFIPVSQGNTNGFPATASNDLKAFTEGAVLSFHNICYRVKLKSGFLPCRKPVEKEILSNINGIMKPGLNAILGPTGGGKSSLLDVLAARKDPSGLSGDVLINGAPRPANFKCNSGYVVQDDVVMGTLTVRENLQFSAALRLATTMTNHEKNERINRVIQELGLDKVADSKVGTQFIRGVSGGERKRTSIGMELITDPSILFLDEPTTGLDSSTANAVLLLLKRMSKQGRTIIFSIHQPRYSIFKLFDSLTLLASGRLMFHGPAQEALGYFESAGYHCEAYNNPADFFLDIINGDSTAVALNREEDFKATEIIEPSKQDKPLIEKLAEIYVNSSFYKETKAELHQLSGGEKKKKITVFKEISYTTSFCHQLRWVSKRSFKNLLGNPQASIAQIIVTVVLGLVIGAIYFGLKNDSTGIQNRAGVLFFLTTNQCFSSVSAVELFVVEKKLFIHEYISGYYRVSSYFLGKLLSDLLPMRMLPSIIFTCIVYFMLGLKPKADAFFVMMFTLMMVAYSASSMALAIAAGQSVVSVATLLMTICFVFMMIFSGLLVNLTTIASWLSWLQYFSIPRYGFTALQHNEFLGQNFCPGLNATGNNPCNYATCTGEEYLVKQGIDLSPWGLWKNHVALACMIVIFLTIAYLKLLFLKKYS
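test system = two drug-resistant human cell lines, ABCG2 and ABCB1 | amount = 3 million cells/mL final, two lines in 1:1 ratio | reagent = JC-1 transporter substrate | doses = one concentration, 6.6 µM final | incubation = 10 min at 25 °C | signal = flow cytometric JC-1 green MFI at 530 nm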
ABCB1 block: blocks JC-1 efflux by human ABCB1 transporter; hit rate 0.067% among 190,000; AID 1326; P08183; CCRF-Adr cells, flow cytometry; inhibition, % at 6.6 µM; in the data active means inhibition above about 40%;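 further: higher value means more JC-1 retained so stronger ABCB1 efflux block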
Each line names hits and unclear results; the compound was inactive in the other large screens.

FC(F)(F)c1ccc(-n2ccnc2)nc1	GSH fluor 265
CNc1nc(-c2c[nH]c3ccccc23)cs1	Avidin fluor 93
O=C(O)Cc1csc(NC(=O)c2ccco2)n1	GSH fluor 276
Cn1c(=S)n(C)c2ccccc21	Avidin fluor 84
CN1CCN(C(=O)C(C(=O)c2ccc(F)cc2)n2ccccc2=O)CC1 (stereo not given)	Avidin fluor 59
Cc1cc(C)c(C#N)c(SCC(=O)Nc2ccccc2C)n1	none
O=C(OCC(=O)N1CCN(C(=O)c2ccco2)CC1)c1cccc(S(=O)(=O)N2CCc3ccccc32)c1	none
COC(=O)c1c(NC(=O)C2CC2)sc(C(=O)Nc2ccccc2)c1C	none
O=C(CSc1nc2cc(Cl)ccc2s1)c1ccco1	none
CN(C)S(=O)(=O)c1cccc(NC(=O)CCNC(=O)c2ccccc2Cl)c1	none
CCN(C(=O)COC(=O)c1c2c(nc3ccccc13)/C(=C/c1ccccc1)CC(C)C2)C1CCS(=O)(=O)C1 (stereo not given)	none
CCOc1ccccc1NS(=O)(=O)c1cn(C)c(=O)n(C)c1=O	none (no result: Redox H2O2 prof, GSH fluor, ABCG2 inh, ABCB1 block)
O=C1CCCCCN1Cc1nnc(SCc2nc3ccccc3s2)n1-c1ccccn1	GSH fluor 257
CN1CCN(C(=S)C(=O)Nc2ccc(Br)cc2)CC1	none
Cc1ccc(NC(=O)C2=C(c3ccccc3)S(=O)(=O)CCS2(=O)=O)cc1	none
CC(=O)C1=C(O)C(=O)N(Cc2cccnc2)C1c1ccc(Cl)cc1 (stereo not given)	none
Cc1ccccc1OCC(=O)Nc1ccccc1N1CCCCC1	none
CCC(OC(=O)c1cc2sccc2n1C)C(=O)NCC1CCCO1 (stereo not given)	Avidin fluor 47
C=CCSc1nc(C)c(CC(=O)OCC(C)C)c(=O)[nH]1	Avidin fluor 48
CC(OC(=O)C1CC1)C(=O)Nc1cc(C(F)(F)F)ccc1Cl (stereo not given)	none
CCOC(=O)C1CCCN(C(=O)C(C)Oc2ccc(Cl)cc2Cl)C1 (stereo not given)	none
COc1ccc(C2NC(=O)C(C)S2)cc1 (stereo not given)	Avidin fluor 51
CCOC(=O)/C(C#N)=N/Nc1ccccc1C#N	Avidin fluor 47 (no result: Redox H2O2 prof, GSH fluor, ABCG2 inh, ABCB1 block)
O=C(C1CCN(S(=O)(=O)N2CCC3(CC2)OCCO3)CC1)N1CCN(Cc2ccccc2)CC1	Avidin fluor 133
COc1ccccc1NC(=O)NC(N)=O	none
CC(C)=CC(=O)OCC(=O)Nc1nc(C)c(Cl)cc1Cl	GSH fluor 273
CCCCn1c(SCC(=O)N2CCCCC2)nc2cc(S(N)(=O)=O)ccc21	none
CCOC(=O)C1=C(c2ccccc2)N(C)C(=O)NC1c1ccc(OC(F)F)c(OC)c1 (stereo not given)	Avidin fluor 56
CCOCC(=O)Nc1cc(Cl)ccc1C	none
O=C(C[n+]1ccccc1)Nc1ccccc1C(=O)O	none
Cc1c(N2C(=O)c3ccccc3C2(O)c2ccccc2)c(=O)n(-c2ccccc2)n1C (stereo not given)	none (no result: Redox H2O2 prof, GSH fluor, ABCG2 inh, ABCB1 block)
Cc1csc(NC(=O)c2ccco2)n1	none (no result: ABCG2 inh, ABCB1 block)
Cc1ccc(N(CC(=O)NCc2ccco2)C(=O)CCC(=O)Nc2ccccn2)cc1C	GSH fluor 254
COC(=O)CCc1nc2c(C#N)c(-c3ccc(Cl)cc3)ccn2n1	none
COc1c(Cl)cccc1-c1cn2ccc(C)cc2n1	none (no result: Redox H2O2 prof, GSH fluor, ABCG2 inh, ABCB1 block)
CCOC(=O)c1c(NC(=O)COC)sc(C)c1C	GSH fluor 126
Cc1ccc(S(=O)(=O)NC2(C(F)(F)F)C(=O)Nc3c2c(=O)[nH]c(=O)n3-c2ccccc2)cc1 (stereo not given)	Avidin fluor 88
CC(=O)Nc1ccc(N2CCN(C(=O)c3cccs3)CC2)cc1	Avidin fluor 99
O=C1CSc2ccc(C(=O)NCC(c3ccco3)N3CCCCC3)cc2N1 (stereo not given)	Avidin fluor 50
O=C(CSc1nnc(-c2ccco2)o1)NC(=O)C1COc2ccccc2O1 (stereo not given)	GSH fluor 245
CC(C)(C)NC(=S)NC1CC1	none (no result: Redox H2O2 prof, GSH fluor, ABCG2 inh, ABCB1 block)
COc1ccccc1-c1cc(C(F)(F)F)nc(S(C)(=O)=O)n1	GSH fluor 483
O=c1cc(-c2ccccc2Cl)oc2cc(O)cc(O)c12	none
FC(F)(F)c1nnc2ccc(-n3ccnc3)nn12	none
O=C(Nc1ccccc1C(F)(F)F)N1CCN(c2ccccn2)CC1	none
O=C(Oc1cccnc1)c1cccc(Cl)c1	GSH fluor 267
Cc1onc(-c2ccccc2Cl)c1C(=O)OCC(=O)N1CCCc2ccccc21	GSH fluor 267
O=C(CSc1nnc(-c2ccc(S(=O)(=O)N3CCCC3)cc2)o1)NCc1ccccc1	GSH fluor 113
O=C(Nc1ccc2c(c1)OCO2)C1CCN(C(=O)c2ccc([N+](=O)[O-])cc2)CC1	none
COc1cccc(N(CC(=O)N2CCN(c3ccccc3OC)CC2)S(C)(=O)=O)c1	none
CC1(C)Cc2c(C#N)c(SCC(=O)c3ccccc3)nc(N3CCOCC3)c2CS1	Avidin fluor 49
Cc1c(Cl)cccc1NC(=S)NC1CCN(C(C)C)CC1	none
CC(C)(C)NC(=O)NC(=O)COC(=O)c1ccco1	GSH fluor 261
CC(C)CSC1=NSC2=NC(=O)/C(=C\c3coc4ccccc4c3=O)C(=N)N12	ABCG2 inh active, ABCB1 block 134
Cc1cc(C)n(-c2cccc(CN(C)Cc3nc(-c4cnccn4)no3)c2)n1	none
CCOC(=O)c1cnn(-c2ncnc3sc4c(c23)CCC4)c1N	Avidin fluor 52
O=C(c1ccc(NC(=S)NCc2ccco2)cc1)N1CCCCC1	none
CC(O)c1cccc(NC(=O)CCC(=O)O)c1 (stereo not given)	GSH fluor 261
C(=N\c1nc2ccccc2n1CCN1CCCCC1)/c1cccs1	GSH fluor 270
CC(=O)c1ccc(NC(=O)C(C)N2CCN(C/C=C/c3ccccc3)CC2)cc1 (stereo not given)	GSH fluor 246
COc1ccc(Cc2nc(-c3ccc(Cl)cc3)no2)cc1	none
CC(C)[C@H](N)c1nnc(SC/C=C/c2ccccc2)o1	none
COCCn1c(N)c(N(Cc2ccccc2)C(=O)c2oc3ccccc3c2C)c(=O)[nH]c1=O	none
COc1ccc(Cc2noc(COc3ccc(Cl)cc3)n2)cc1	GSH fluor 92
CC1(C)Oc2ccc3ccc(=O)oc3c2-c2cnoc21	Avidin fluor 56
O=C(NCc1ccccn1)C(C(=O)c1ccc(F)cc1)n1ccccc1=O (stereo not given)	Avidin fluor 56
